≈ marks a conversion by molar mass, not a printed value.
What was measured:
Type in all cases: functional
Candida albicans = assay: Antifungal activity against Candida albicans ATCC 10145 after 48 hrs; settings: ATCC 10145, 48 h
Summary of the method: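 Yeast maintained in Sabouraud dextrose broth, 24 h at 25 °C; testing by twofold serial dilution in Sabouraud dextrose broth, pH 7.4, final inoculum 10⁴ CFU/ml. Compounds in dimethylformamide/propyleneglycol (0.5:9.5), diluted in medium from 100 to 0.78 (100, 50, 25, 12.5, 6.25, 3.12, 1.56, 0.78).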

Escherichia coli = assay: Antibacterial activity against Escherichia coli ATCC 23556 after 24 hrs; settings: ATCC 23556, 24 h
Summary of the method: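 Twofold serial broth dilution in Mueller–Hinton broth, pH 7.4; compounds dissolved in dimethylformamide/propyleneglycol (0.5:9.5), diluted in medium from 100 down to 0.78 (100, 50, 25, 12.5, 6.25, 3.12, 1.56, 0.78). Inoculum 10⁵ CFU/ml from 24 h broth cultures. Incubated 24 h at 37 °C; MIC taken as last tube without growth. Inoculated broth-only tubes as controls.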

Staphylococcus aureus [1] = assay: Antibacterial activity against methicillin-resistant Staphylococcus aureus isolate after 24 hrs
Summary of the method: (§1)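 Compounds were dissolved in dimethylformamide/propyleneglycol (0.5:9.5) and serially diluted twofold in Mueller–Hinton broth at pH 7.4, from 100 down to 0.78. Inocula came from 24 h broth cultures grown at 37 °C, with a final inoculum of 10⁵ CFU/ml. Tubes were incubated for 24 h at 37 °C alongside inoculated-broth and solvent controls. The MIC was read as the last tube showing no growth.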

Staphylococcus aureus [2] = assay: Antibacterial activity against Staphylococcus aureus ATCC 25923 after 24 hrs; settings: ATCC 25923, 24 h; summary of the method: as §1
Staphylococcus aureus [3] = assay: Antibacterial activity against methicillin-resistant Staphylococcus aureus ATCC 43300 after 24 hrs; settings: ATCC 43300, 24 h; summary of the method: as §1

| SMILES | MIC (Candida albicans) [µg/mL] | MIC (Escherichia coli) [µg/mL] | MIC (Staphylococcus aureus [1]) [µg/mL] | MIC (Staphylococcus aureus [2]) [µg/mL] | MIC (Staphylococcus aureus [3]) [µg/mL] |
| --- | --- | --- | --- | --- | --- |
| O=C(CN1C(=O)S/C(=C\c2sc(Cl)nc2Cl)C1=O)c1ccc([N+](=O)[O-])cc1 | 6.25 (≈ 14.1 µM) | 25 (≈ 56.3 µM) | 12.5 (≈ 28.1 µM) | 12.5 (≈ 28.1 µM) | 12.5 (≈ 28.1 µM) |
| O=C(CN1C(=O)S/C(=C\c2sc(Cl)nc2Cl)C1=O)c1ccc(F)cc1 | 12.5 (≈ 30 µM) | 6.25 (≈ 15 µM) | 6.25 (≈ 15 µM) | 6.25 (≈ 15 µM) | 6.25 (≈ 15 µM) |
| O=C(CN1C(=O)S/C(=C\c2sc(Cl)nc2Cl)C1=O)c1ccc(Cl)cc1 | 6.25 (≈ 14.4 µM) | 25 (≈ 57.6 µM) | 6.25 (≈ 14.4 µM) | 6.25 (≈ 14.4 µM) | 6.25 (≈ 14.4 µM) |
| O=C(CN1C(=O)S/C(=C\c2sc(Cl)nc2Cl)C1=O)c1ccc(Br)cc1 | 6.25 (≈ 13.1 µM) | 6.25 (≈ 13.1 µM) | 12.5 (≈ 26.1 µM) | 12.5 (≈ 26.1 µM) | 6.25 (≈ 13.1 µM) |
| O=C1S/C(=C\c2sc(Cl)nc2Cl)C(=O)N1Cc1ccc(F)cc1 | 12.5 (≈ 32.1 µM) | 25 (≈ 64.2 µM) | 6.25 (≈ 16.1 µM) | 6.25 (≈ 16.1 µM) | 6.25 (≈ 16.1 µM) |
| O=C1S/C(=C\c2sc(Cl)nc2Cl)C(=O)N1Cc1ccc(Cl)cc1 | 6.25 (≈ 15.4 µM) | 25 (≈ 61.6 µM) | 6.25 (≈ 15.4 µM) | 6.25 (≈ 15.4 µM) | 6.25 (≈ 15.4 µM) |
| O=C1S/C(=C\c2sc(Cl)nc2Cl)C(=O)N1Cc1ccc(Cl)cc1Cl | 6.25 (≈ 14.2 µM) | 25 (≈ 56.8 µM) | 12.5 (≈ 28.4 µM) | 12.5 (≈ 28.4 µM) | 12.5 (≈ 28.4 µM) |
| O=C1S/C(=C\c2sc(Cl)nc2Cl)C(=O)N1Cc1ccc([N+](=O)[O-])cc1 | 12.5 (≈ 30 µM) | 25 (≈ 60.1 µM) | 12.5 (≈ 30 µM) | 6.25 (≈ 15 µM) | 6.25 (≈ 15 µM) |
| O=C(CN1C(=O)S/C(=C\c2sc(Cl)nc2Cl)C1=O)c1ccc(Cl)cc1Cl | 12.5 (≈ 26.7 µM) | 25 (≈ 53.4 µM) | 12.5 (≈ 26.7 µM) | 12.5 (≈ 26.7 µM) | 12.5 (≈ 26.7 µM) |
| O=C1S/C(=C\c2sc(Cl)nc2Cl)C(=O)N1Cc1ccccc1 | 6.25 (≈ 16.8 µM) | 25 (≈ 67.3 µM) | 12.5 (≈ 33.7 µM) | 12.5 (≈ 33.7 µM) | 6.25 (≈ 16.8 µM) |
| O=C1S/C(=C\c2sc(Cl)nc2Cl)C(=O)N1Cc1ccc(Br)cc1 | 6.25 (≈ 13.9 µM) | 25 (≈ 55.5 µM) | 6.25 (≈ 13.9 µM) | 6.25 (≈ 13.9 µM) | 12.5 (≈ 27.8 µM) |
| O=C(CN1C(=O)S/C(=C\c2sc(Cl)nc2Cl)C1=O)c1ccccc1 | 12.5 (≈ 31.3 µM) | 25 (≈ 62.6 µM) | 6.25 (≈ 15.7 µM) | 6.25 (≈ 15.7 µM) | 6.25 (≈ 15.7 µM) |
| O=C(CN1C(=O)S/C(=C/c2sc(Cl)nc2Cl)C1=O)c1ccc(Cl)cc1 | 6.25 (≈ 14.4 µM) | 50 (≈ 115 µM) | 6.25 (≈ 14.4 µM) | 12.5 (≈ 28.8 µM) | 12.5 (≈ 28.8 µM) |
| O=C(CN1C(=O)S/C(=C/c2sc(Cl)nc2Cl)C1=O)c1ccc(Cl)cc1Cl | 12.5 (≈ 26.7 µM) | 25 (≈ 53.4 µM) | 12.5 (≈ 26.7 µM) | 12.5 (≈ 26.7 µM) | 12.5 (≈ 26.7 µM) |
| CC1(C)S[C@@H]2[C@H](NC(=O)[C@H](N)c3ccccc3)C(=O)N2[C@H]1C(=O)O [AMPICILLIN] | – | 25 (≈ 71.5 µM) | 1.56 (≈ 4.46 µM) | 6.25 (≈ 17.9 µM) | 1.56 (≈ 4.46 µM) |
| Clc1ccc(COC(Cn2ccnc2)c2ccc(Cl)cc2Cl)c(Cl)c1 (stereo unspecified) [MICONAZOLE] | 25 (≈ 60.1 µM) | – | – | – | 6.25 (≈ 15 µM) |

Source: ChEMBL document CHEMBL1143753, “Synthesis and antimicrobial activity of some new thiazolyl thiazolidine-2,4-dione derivatives” (2007)
